According to the EternaBench riboswitch data:

System: MS2 coat protein
Experiment: apparent Kd, MS2 coat protein; higher = weaker binding; RNA-MaP array; FMN 200 µM where present
How it was run: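 On Illumina sequencing-chip clusters, designs were transcribed by stalled E. coli RNA polymerase and titrated with SNAP-549-labelled MS2 coat protein (0.7 or 1.5 nM, doubling to 3 µM), without and then with constant ligand, in 100 mM Tris-HCl pH 7.5, 80 mM KCl, 4 mM MgCl2, BSA, DTT, yeast tRNA and Tween-20. Apparent Kd is the median of filtered per-cluster curve fits to green signal normalised to red-channel RNA signal and control-cluster median Fmax.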

[1] = designed as: ON switch for flavin mononucleotide, no ligand
[2] = ligand present: flavin mononucleotide, designed as: ON switch for flavin mononucleotide
[3] = designed as: OFF switch for flavin mononucleotide, no ligand
[4] = ligand present: flavin mononucleotide, designed as: OFF switch for flavin mononucleotide

“UCCACUGCUGAGAAGGGAUCCGUGUGGUUCGAAUCAGGAUAUCGAUACAGUGCAGCAUGAGGACAUGAGGAUCACCCAUGUAUC” was tested. Which “apparent Kd” value [1] did it give?
Its value is 13.2 nM.

And the “apparent Kd” value [2]?
Its value is 11.3 nM.

How did the “apparent Kd” value [1] turn out when “CCGAAUGUCACAGGAUAUGGUCCGGGCUCGCGACCAGAAGGGUGAUCUCACAUGAGGAUCACCCAUGUGUAGGCGUUAGGCUAU” was run?
Its value is 34.1 nM.

What about the “apparent Kd” value [2] of the same sequence?
The value was 260 nM.

For “AGAAUGGGCGAGAAGGGAGUACAUGAGGAUCACCCAUGUGGUUCAUGGUGCUCAGGAUAUCGAUAGACCAGGGAGCGUCUCUGA”, which “apparent Kd” value [3] is on record?
Its value is 30 nM.

What about the “apparent Kd” value [4] of the same sequence?
Its value is 148 nM.

Which results are given for “UUUUAACAUGAGGAUCACCCAUGUGAGGAUAUCGAAAUUUAUAUUAAUAUUAUUAAUACGAGAAGGCACAUUUU”?
apparent Kd [3]: 36.9 nM; apparent Kd [4]: 61.8 nM

How did the “apparent Kd” value [3] turn out when “ACAUGAUAUGUAGGAUAUCACAUUAAUUGUUUUAUAAUUGUAAUUUGGAUUUGAGAAGGACAUUUACAUGAGGAUCACCCAUGU” was run?
Its value is 15.9 nM.

And the “apparent Kd” value [4]?
The value was 12.1 nM.

For “AGUGUGAGGCAGGAUAUGCUAUAUGUUCGUAAUGCAGAAGGGUCUACAUGAGGAUCACCCAUGUGUGCGGUUGA”, which “apparent Kd” value [3] is on record?
The value was 183 nM.

And the “apparent Kd” value [4]?
Its value is 523 nM.

With “GUGUACAGAGGAUAUACUGGAGCUAGGAAACUAGCAACUUCACAUGAGGAUCACCCAUGUAGAAGGCUGUACAC” as the sequence, how does the “apparent Kd” value [3] read?
The value was 17.1 nM.

What about the “apparent Kd” value [4] of the same sequence?
The value was 65.7 nM.

Which “apparent Kd” value [1] does the source give for “UCCUACAUGGGAGGAUAUGGGACAUGAGGAUCACCCAUGUGAAAAUUAAAUAUGCCGAGAGGCAACUAGAAGGCCCAUGUAGGU” here?
The value was 35.8 nM.

What about the “apparent Kd” value [2] of the same sequence?
The value was 19.2 nM.

“GCCUGCUGGCGAGGAUAUUCUGUGCGGUUCCGGCUCGUGUCUGUUACAUGAGGAUCACCCAUGUGGGAGAAGGUGUCUGCGGCC” was tested. Which “apparent Kd” value [3] did it give?
The value was 7.66 nM.

And the “apparent Kd” value [4]?
Its value is 8.34 nM.

Which results are given for “ACACACCCAUGAGGUCCCUCCACAUGAGGAUCACCCAUGUGCAGAAGGUACGGCACGGUGUGCGGUAAGGAUAUGUACAAGUAA”?
apparent Kd [3]: 6.08 nM; apparent Kd [4]: 7.71 nM

With “UGGUAACAUGAGGAUCACCCAUGUCAGGAUAUCAGUAAGAAUAGAUGAGAGUAGAAGAUGAGAAGGGACUAUAU” as the sequence, how does the “apparent Kd” value [3] read?
Its value is 29.4 nM.

And the “apparent Kd” value [4]?
The value was 24.4 nM.

What does the source list for “AUCAGUUCGUCAGGAUAUACGUCACUGCGUCAGCAGUGUGGUAAGAUCACAUGAGGAUCACCCAUGUAGAAGGGACGAGCUGAU”?
apparent Kd [3]: 14 nM; apparent Kd [4]: 214 nM

What does the source list for “GUUGUACGAGGAUAUACAUGAGGAUCACCCAUGUGUGUUGUGGGCGACGUACGUUUAUGUAGAAGGCGUGCGGC”?
apparent Kd [3]: 63.6 nM; apparent Kd [4]: 115 nM

For “ACAUGAGGAUCACCCAUGUUAAACGAGGAUAUUUGACUGCACAUGAGGUUCACCCAUGUCCUGCCGAAGAAGGUGUGAAUAAUU”, which “apparent Kd” value [1] is on record?
The value was 33.9 nM.

What about the “apparent Kd” value [2] of the same sequence?
The value was 32.6 nM.

With “UUCAGGGAUCAAGGAUAUCUAUAAUCAUGCGGACAUGAGGAUCACCCAUGUUGAUUACCCAUGAGGGAGAAGGUGAACAUGAGG” as the sequence, how does the “apparent Kd” value [1] read?
Its value is 40.1 nM.

And the “apparent Kd” value [2]?
Its value is 16.7 nM.

For “AGUUAUUCAGGAUAUGGUGUGUUAUACAUGAGGAUCACCCAUGUAGAUCCUGGUUAGGCCUCAGAAGGGAAUGUUA”, which “apparent Kd” value [3] is on record?
The value was 190 nM.

And the “apparent Kd” value [4]?
The value was 190 nM.

How did the “apparent Kd” value [3] turn out when “AGUACUACAGGAUAUACGAGGGAGGUCCACGUGACCCUUCUACAUGAGGAUCACCCAUGUAGAAGGGUAGUACA” was run?
The value was 13.9 nM.

And the “apparent Kd” value [4]?
Its value is 13.9 nM.

How did the “apparent Kd” value [1] turn out when “UAGGUUGUCGUAGGAUAUGUAGGAUAUUCCUACAUGAGGAUCACCCAUGUUAGCAUGGAAGAAGGACAGAAGGACGAUGACCUU” was run?
Its value is 889 nM.

And the “apparent Kd” value [2]?
The value was 15.6 nM.

“UUAUUAAAUGUAGGAUAUGCAUAUUAUUAUUAUGCAGAAGGACAUGAGGAUCACCCAUGUAUAUUAUUAUUAUUUAUUAUUUAU” was tested. Which “apparent Kd” value [3] did it give?
The value was 45.7 nM.

And the “apparent Kd” value [4]?
The value was 61.7 nM.

For “UCUAGACAUGAGGAUCACCCAUGUGAGGAUAUGAUGCGAUCGUCGAAAGACGAUAGCAUCAGAAGGCACAUAUG”, which “apparent Kd” value [3] is on record?
The value was 154 nM.

And the “apparent Kd” value [4]?
The value was 469 nM.

Which “apparent Kd” value [1] does the source give for “GCCAUCGUAUGAGGAUAUGGCACCGAAACGGUGCCAGAAGGCAUGUCAAUCGACAUGAGGAUCACCCAUGUGUUAUCGAUGGCA” here?
The value was 305 nM.

What about the “apparent Kd” value [2] of the same sequence?
Its value is 25.1 nM.

What does the source list for “UUCAGCUCGUCAGGAUAUACGUCACUGCUUCGGCAGUGUGGUAAGAUCACAUGAGGAUCACCCAUGUAGAAGGGACGAGCUGAC”?
apparent Kd [3]: 13.5 nM; apparent Kd [4]: 252 nM

How did the “apparent Kd” value [1] turn out when “AUAUCCUAGAUAGGAUAUACUGAGGUUGAAUGGGUAGAAGGAUCGUUAGGGAAGACUACAUGAGGAUCACCCAUGUUGUGUAUU” was run?
The value was 218 nM.

What about the “apparent Kd” value [2] of the same sequence?
The value was 182 nM.

Which results are given for “AGCUGUGGCCGAGGAUAUCUAAACUCAAUAACCGAAAUAUAAUCGGACAUGAGGAUCACCCAUGUAGAGAAGGCGGUCUCAGCA”?
apparent Kd [3]: 34.1 nM; apparent Kd [4]: 71.8 nM

Which “apparent Kd” value [1] does the source give for “GCCAUCGCGUGAGGAUAUGCUCCGGUUUCCGGAGCAGAAGGCAUGUCAUAAGACAUGAGGAUCACCCAUGUAGUCAAGAUGGCA” here?
Its value is 270 nM.

And the “apparent Kd” value [2]?
The value was 11.4 nM.

Which results are given for “CAGUAGAUCCGAGGAUAUACAAUCCGGAAACGGUACAUGAGGAUCACCCAUGUAGAAGGCGGAUCUACAGGUACUAAAGUACCA”?
apparent Kd [3]: 5.77 nM; apparent Kd [4]: 7.65 nM

For “GGGCUCGGAGGAUAUACAAUGGGCCCGGGAAACCGGGCCCUACAUGAGGAUCACCCAUGUAGAAGGUCGGGCUC”, which “apparent Kd” value [3] is on record?
The value was 16.4 nM.

And the “apparent Kd” value [4]?
The value was 24.8 nM.
